In ChEMBL document CHEMBL1144933, “Novel bioactive and stable neurotensin peptide analogues capable of delivering radiopharmaceuticals and molecular beacons to tumors” (J Med Chem, 2003) one finds ID/g tissue and IC50 data, which are given here for one compound.

Where a SMILES comes first, the peptide text is derived from it. [ ]: non-standard residue; d: D form. The star is where a group is joined. Gly(1-amidinopiperidin-4-yl) = N=C(N)N1CCC([C@H](N)C(=O)O)CC1; DTPA = O=C(O)CN(CCN(CC(=O)O)CC(=O)O)CCN(CC(=O)O)CC(=O)*; Gly(piperidin-4-yl) = N[C@H](C(=O)O)C1CCNCC1; Tle = CC(C)(C)[C@H](N)C(=O)O

For series [1], the system named is Mus musculus. Description: Biodistribution of [111In]DTPA-NT in HT-29 tumor implanted SCID mice pancreas at 1 h postinjection. The series is classed as ADME, organism-based. Particulars: in vivo. The method in brief: (§1)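 Male SCID mice bore HT29 xenografts from 1 × 10^6 cells given s.c. in both rear flanks. Tumours reached about 0.3 g by day 14. Under Metofane anaesthesia, mice received 20 μL (10 μCi) of 111In-DTPA-NT analogue (1400 Ci/mmol) via the jugular vein. Groups of n = 3 were killed by cervical dislocation at 1 and 4 h. Blood and tissues were gamma-counted and reported as %ID/g ± SE.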

Series [2] concerns Mus musculus. Description: Biodistribution of [111In]DTPA-NT in HT-29 tumor implanted SCID mice muscle at 4 h postinjection. The series is classed as ADME, organism-based, Muscle tissue. Particulars: in vivo. The method in brief:
as §1

The test system of series [3] is Mus musculus. Description: Biodistribution of [111In]-DTPA-NT in HT-29 tumor implanted SCID mice liver at 4 hr postinjection LSA administration. Format: ADME, organism-based. The note with it: in vivo. An outline of the steps: (§2)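 Receptor-blocking (low specific activity) arm in male SCID mice with s.c. HT29 flank xenografts of about 0.3 g. Two animals received the same activity (10 μCi, jugular vein) diluted with cold NT to 0.5 Ci/mmol. Tissues were collected after cervical dislocation, radioassayed, and expressed as %ID/g.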

Series [4] concerns Mus musculus. Description: Biodistribution of [111In]DTPA-NT in HT-29 tumor implanted SCID mice kidneys at 4 h postinjection. The series is classed as ADME, organism-based, Kidney. The note with it: in vivo. The method in brief: as §1
The subject of series [5] is Mus musculus. Description: Biodistribution of [111In]-DTPA-NT in HT-29 tumor implanted SCID mice pancreas at 4 hr postinjection LSA administration. The series is classed as ADME, organism-based. The note with it: in vivo. The method in brief: as §2
Series [6] deals with Mus musculus. Description: Biodistribution of [111In]-DTPA-NT in HT-29 tumor implanted SCID mice spleen at 1 hr postinjection. The note with it: in vivo. Format: ADME, organism-based. An outline of the steps:
as §1

Series [7] relates to Mus musculus. Description: Biodistribution of [111In]DTPA-NT in HT-29 tumor implanted SCID mice spleen at 4 h postinjection. Format: ADME, organism-based. Particulars: in vivo. The method in brief:
as §1

In series [8] the test system is Mus musculus. Description: Biodistribution of [111In]DTPA-NT in HT-29 tumor implanted SCID mice kidneys at 1 h postinjection. The series is classed as ADME, organism-based, Kidney. Particulars: in vivo. An outline of the steps:
as §1

Series [9] concerns Mus musculus. Description: Biodistribution of [111In]-DTPA-NT in HT-29 tumor implanted SCID mice kidneys at 4 hr postinjection LSA administration. Format: ADME, organism-based, Kidney. The note with it: in vivo. An outline of the steps: as §2
Series [10] has as its system Mus musculus. Description: Biodistribution of [111In]DTPA-NT in HT-29 tumor implanted SCID mice muscle at 1 h postinjection. The note with it: in vivo. The series is classed as ADME, organism-based, Muscle tissue. The method in brief: as §1
The subject of series [11] is Mus musculus. Description: Biodistribution of [111In]-DTPA-NT in HT-29 tumor implanted SCID mice blood at 4 hr postinjection LSA administration. The series is classed as ADME, organism-based. Particulars: in vivo. An outline of the steps: as §2
Series [12] has as its system Mus musculus. Description: Biodistribution of [111In]-DTPA-NT in HT-29 tumor implanted SCID mice spleen at 4 hr postinjection LSA administration. The series is classed as ADME, organism-based. The note with it: in vivo. An outline of the steps:
as §2

The test system of series [13] is Mus musculus. Description: Biodistribution of [111In]-DTPA-NT in HT-29 tumor implanted SCID mice muscle at 4 hr postinjection LSA administration. Format: ADME, organism-based, Muscle tissue. Particulars: in vivo. An outline of the steps: as §2
For series [14], the system named is Mus musculus. Description: Biodistribution of [111In]DTPA-NT in HT-29 tumor implanted SCID mice liver at 1 h postinjection. Format: ADME, organism-based. Particulars: in vivo. The method in brief: as §1
The target of series [15] is Neurotensin receptor type 1 (Homo sapiens, UniProt P30989). Description: Binding affinity towards neurotensin receptor in membranes prepared from HT-29 cell line, relative to [111In]-labeled neurotensin peptide.
The test system of series [16] is Mus musculus. Description: Biodistribution of [111In]DTPA-NT in HT-29 tumor implanted SCID mice blood at 1 h postinjection. The series is classed as ADME, organism-based. Particulars: in vivo. An outline of the steps: as §1
The test system of series [17] is Mus musculus. Description: Biodistribution of [111In]DTPA-NT in HT-29 tumor implanted SCID mice tumor at 1 h postinjection. Format: ADME, organism-based. Particulars: in vivo. The method in brief:
as §1

The test system of series [18] is Mus musculus. Description: Biodistribution of [111In]DTPA-NT in HT-29 tumor implanted SCID mice liver at 4 h postinjection. The series is classed as ADME, organism-based. The note with it: in vivo. The method in brief:
as §1

Series [19] deals with Mus musculus. Description: Biodistribution of [111In]-DTPA-NT in HT-29 tumor implanted SCID mice tumor at 4 hr postinjection. The series is classed as ADME, organism-based. The note with it: in vivo. An outline of the steps:
as §1

For series [20], the system named is Mus musculus. Description: Biodistribution of [111In]DTPA-NT in HT-29 tumor implanted SCID mice blood at 4 h postinjection. The series is classed as ADME, organism-based. The note with it: in vivo. The method in brief:
as §1

In series [21] the test system is Mus musculus. Description: Biodistribution of [111In]-DTPA-NT in HT-29 tumor implanted SCID mice pancreas at 4 h postinjection. The note with it: in vivo. Format: ADME, organism-based. The method in brief: as §1
Series [22] deals with Mus musculus. Description: Biodistribution of [111In]DTPA-NT in HT-29 tumor implanted SCID mice tumor at 4 h postinjection LSA administration. Format: ADME, organism-based. Particulars: in vivo. The method in brief: as §2

Sequence of Neurotensin receptor type 1 (P30989 whole entry): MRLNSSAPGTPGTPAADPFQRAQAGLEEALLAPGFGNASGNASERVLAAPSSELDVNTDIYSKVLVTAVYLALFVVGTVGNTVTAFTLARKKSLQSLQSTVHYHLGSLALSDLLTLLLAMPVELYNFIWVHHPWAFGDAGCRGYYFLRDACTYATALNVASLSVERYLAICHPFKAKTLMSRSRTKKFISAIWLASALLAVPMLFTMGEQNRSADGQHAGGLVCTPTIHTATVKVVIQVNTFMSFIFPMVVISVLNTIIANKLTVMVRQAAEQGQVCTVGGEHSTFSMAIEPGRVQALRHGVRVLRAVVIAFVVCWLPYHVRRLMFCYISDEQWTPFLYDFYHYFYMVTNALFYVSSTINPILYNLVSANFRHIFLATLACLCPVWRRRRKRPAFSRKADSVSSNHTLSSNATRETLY

As to `CC(C)C[C@H](NC(=O)[C@@H](NC(=O)[C@H](Cc1ccc(O)cc1)NC(=O)[C@@H]1CCCN1C(=O)[C@H](CCCN=C(N)N)NC(=O)[C@@H](NC(=O)[C@@H]1CCCN1C(=O)[C@@H](NC(=O)CN(CCN(CCN(CC(=O)O)CC(=O)O)CC(=O)O)CC(=O)O)C1CCNCC1)C1CCN(C(=N)N)CC1)C(C)(C)C)C(=O)O` ({DTPA}-[Gly(piperidin-4-yl)]P[Gly(1-amidinopiperidin-4-yl)]RPY[Tle]L-OH), the ID/g tissue with Mus musculus [1] was 0.152%; in the series on Mus musculus [2], 0.021%; in the series with Mus musculus [3] it was 0.168%; in the series with Mus musculus [4], 4.841%; with Mus musculus [5] it was 0.051%; in the series on Mus musculus [6] it was 0.18%. Further, the ID/g tissue in the series with Mus musculus [7] was found to be 0.085%; in the series with Mus musculus [8], 6.141%; with Mus musculus [9] it was 5.725%; with Mus musculus [10] it was 0.092%; in the series on Mus musculus [11], 0.027%; in the series with Mus musculus [12], 0.088%. The ID/g tissue is recorded as 0.03% in the series on Mus musculus [13]; 0.203% with Mus musculus [14]; 0.416% with Mus musculus [16]; 2.831% in the series with Mus musculus [17]; 0.133% in the series with Mus musculus [18]; 2.177% with Mus musculus [19]. In addition, the ID/g tissue with Mus musculus [20] turned out to be 0.03%; in the series on Mus musculus [21] it was 0.03%; with Mus musculus [22], 0.263%. For the same compound, the IC50 in series [15] was determined as 0.3 nM.

The IC50 is the concentration that inhibits the measured activity by half. Higher therefore signals a need for much substance.
